Measured values from different studies.
Compare with care: the assays were run in different laboratories. Values after ≈ are worked out from the molar mass of the structure shown.

| SMILES | organism | test | test system | setting | endpoint | result |
| --- | --- | --- | --- | --- | --- | --- |
| CC1(C)S[C@@H]2[C@H](NC(=O)[C@H](N)c3ccc(O)cc3)C(=O)N2[C@H]1C(=O)O | Escherichia coli | microbial growth, disc diffusion |  | 100 µg/mL, 24 h | inhibition zone | 20 mm |
| CC(O)CSc1nnc(-c2cc3c(ccc4ccccc43)o2)n1-c1ccccc1 (stereo not shown) | Escherichia coli | microbial growth, disc diffusion |  | 25 µg/disc | inhibition zone | 15.7 mm |
| C=C/C=C(\C)CC[C@H]1C[C@@H](O)CC(=O)O1 | Staphylococcus aureus | microbial growth, broth dilution | ATCC6538P |  | MIC | 256 µg/mL (≈ 1220 µM) |
| C[C@@H](O)[C@H]1C(=O)N2C(C(=O)O)=C(SCCN=CN)C[C@H]12 | Escherichia coli | microbial growth, disc diffusion |  | 2000 µg/mL, 24 h | inhibition zone | 18.5 mm |
| O=C(O)c1cn(C2CC2)c2cc(N3CCNCC3)c(F)cc2c1=O | Escherichia coli | microbial growth, disc diffusion |  | 100 µg/mL, 24 h | inhibition zone | 25 mm |
| CC(O)CSc1nnc(-c2cc3ccccc3o2)n1-c1ccccc1 (stereo not shown) | Staphylococcus aureus | microbial growth, disc diffusion |  | 25 µg/disc | inhibition zone | 11.3 mm |
| CO/N=C(\C(=O)N[C@@H]1C(=O)N2C(C(=O)O)=C(CSC(=O)c3ccco3)CS[C@H]12)c1csc(N)n1 | Staphylococcus aureus | microbial killing | CVCC546 | 18 h | MBC | 2 µg/mL |
| CC(C)(O/N=C(\C(=O)N[C@@H]1C(=O)N2C(C(=O)[O-])=C(C[n+]3ccccc3)CS[C@H]12)c1csc(N)n1)C(=O)O | Escherichia coli | microbial growth, disc diffusion |  | 2000 µg/mL, 24 h | inhibition zone | 5 mm |
| CC(O)CSc1nnc(Cn2cnc3c2c(=O)n(C)c(=O)n3C)n1-c1ccccc1 (stereo not shown) | Escherichia coli | microbial growth, disc diffusion |  | 25 µg/disc | inhibition zone | 11 mm |
| CO/N=C(\C(=O)N[C@@H]1C(=O)N2C(C(=O)O)=C(COC(C)=O)CS[C@H]12)c1csc(N)n1 | Escherichia coli | microbial growth, broth dilution |  | clinical isolate | MIC90 | 64 µg/mL (≈ 141 µM) |
